From ChEMBL document CHEMBL2407075, “Sulphonamido-quinoxalines: search for anticancer agent” (Eur J Med Chem, 2013)

Legend:
Assay type in all cases: functional
BT-549 = experiment: Growth inhibition of human BT549 cells assessed as cell growth at 10^-8 M after 48 hrs by sulforhodamine B assay; settings: BT-549, 48 h, read-out: Activity
Summary of the method: (§1)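 Five-dose NCI-60 run (0.01, 0.1, 1, 10 and 100 µM, as 10-fold dilutions from a DMSO stock made at 400× the top final level). Cells were grown in RPMI 1640 with 5% FBS and 2 mM glutamine and plated for 24 h. They were then exposed for 48 h at 37 °C and 5% CO2. TCA fixation was followed by SRB staining with A515 read-out. Percent growth was taken relative to time-zero and control plates.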

T47D = experiment: Growth inhibition of human T47D cells after 48 hrs by sulforhodamine B assay; settings: for CC50: read-out: LC50 (the source's name)
Summary of the method: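 Five-dose NCI 60 screen at 0.01, 0.1, 1, 10 and 100 µM, 48 h exposure after 24 h preincubation, in RPMI 1640 with 5% FBS and 2 mM glutamine. Fixed with TCA (10% final for adherent cells, 16% for suspension cells), stained with SRB, A515 read. Percent growth uses time-zero (Tz), control and treated plates. GI50, TGI and LC50 are read from the dose-response curves.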

HCT-15 [1] = experiment: Growth inhibition of human HCT15 cells assessed as cell growth at 10^-4 M after 48 hrs by sulforhodamine B assay; settings: HCT-15, 48 h, read-out: Activity
Summary of the method: (§2)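 Five-dose screen at NCI. Cells in RPMI 1640 with 5% FBS and 2 mM L-glutamine, seeded at 5000–40,000 cells/well and grown 24 h at 37 °C, 5% CO2 before dosing, with time-zero plates TCA-fixed. Drug diluted from DMSO stock to 0.01, 0.1, 1, 10 and 100 µM final, 48 h. Cells fixed with cold TCA (10% final), stained with 0.4% SRB and read at 515 nm. Percent growth from Tz, control and test absorbances; GI50, TGI and LC50 from dose-response curves.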

OVCAR-4 [2] = experiment: Growth inhibition of human OVCAR4 cells assessed as cell growth at 10^-8 M after 48 hrs by sulforhodamine B assay; settings: OVCAR-4, 48 h, read-out: Activity
HCT-15 [3] = experiment: Growth inhibition of human HCT15 cells assessed as cell growth at 10^-5 M after 48 hrs by sulforhodamine B assay; settings: HCT-15, 48 h, read-out: Activity; summary of the method: as §2
MCF7 = experiment: Growth inhibition of human MCF7 cells assessed as cell growth at 10^-5 M after 48 hrs by sulforhodamine B assay; settings: MCF7, 48 h, read-out: Activity
[4] = Growth inhibition of human EKVX cells after 48 hrs by sulforhodamine B assay; settings: for CC50: read-out: LC50 (the source's name)
Summary of the method: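 Adherent cells in RPMI 1640 with 5% FBS and 2 mM L-glutamine were plated at 5000–40,000 cells/well and grown 24 h. Five concentrations (0.01–100 µM, DMSO stock) were added for 48 h at 37 °C. Cells were fixed with cold TCA (10% final) and stained with SRB, read at 515 nm. GI50 came from log concentration–growth curves against time-zero and control plates.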

LOX IMVI [5] = experiment: Growth inhibition of human LOXIMVI cells assessed as cell growth at 10^-5 M after 48 hrs by sulforhodamine B assay; settings: read-out: Activity
SR = experiment: Growth inhibition of human SR cells after 48 hrs by sulforhodamine B assay; settings: for CC50: read-out: LC50 (the source's name)
Summary of the method: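 Leukemia suspension cells in RPMI 1640 with 5% FBS and 2 mM L-glutamine were plated at 5000–40,000 cells/well and grown 24 h. Five concentrations (0.01–100 µM) were given for 48 h at 37 °C. Settled cells were fixed with 80% TCA (16% final) and SRB-stained, read at 515 nm. GI50 came from dose–response curves against time-zero and control plates.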

OVCAR-4 [6] = experiment: Growth inhibition of human OVCAR4 cells assessed as cell growth at 10^-6 M after 48 hrs by sulforhodamine B assay; settings: OVCAR-4, 48 h, read-out: Activity
[7] = Growth inhibition of human NCI-ADR-RES cells assessed as cell growth at 10^-8 M after 48 hrs by sulforhodamine B assay; settings: read-out: Activity
Malme-3M = experiment: Growth inhibition of human MALME-3M cells assessed as cell growth at 10^-8 M after 48 hrs by sulforhodamine B assay; settings: read-out: Activity
NCI-H23 = experiment: Growth inhibition of human NCI-H23 cells assessed as cell growth at 10^-7 M after 48 hrs by sulforhodamine B assay; settings: NCI-H23, 48 h, read-out: Activity
MDA-MB-231 = experiment: Growth inhibition of human MDA-MB-231 cells assessed as cell growth at 10^-5 M after 48 hrs by sulforhodamine B assay; settings: MDA-MB-231, 48 h, read-out: Activity
HT-29 = experiment: Growth inhibition of human HT-29 cells assessed as cell growth at 10^-4 M after 48 hrs by sulforhodamine B assay; settings: HT-29, 48 h, read-out: Activity; summary of the method: as §2
HL-60(TB) = experiment: Growth inhibition of human HL-60(TB) cells assessed as cell growth at 10^-4 M after 48 hrs by sulforhodamine B assay; settings: HL-60, 48 h, read-out: Activity
Summary of the method: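 HL-60(TB) suspension cells were treated 48 h at 37 °C within the five-dose series (0.01–100 µM), fixed with 16% final TCA and SRB-stained, read at 515 nm. Percentage growth at each concentration = (Ti−Tz)/(C−Tz)×100, or (Ti−Tz)/Tz×100 when Ti<Tz, with time-zero (Tz) and untreated control (C) plates.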

HOP-62 = experiment: Growth inhibition of human HOP62 cells assessed as cell growth at 10^-8 M after 48 hrs by sulforhodamine B assay; settings: HOP-62, 48 h, read-out: Activity; summary of the method: as §2
OVCAR-5 = experiment: Growth inhibition of human OVCAR5 cells assessed as cell growth at 10^-4 M after 48 hrs by sulforhodamine B assay; settings: OVCAR-5, 48 h, read-out: Activity
M14 = experiment: Growth inhibition of human M14 cells assessed as cell growth at 10^-7 M after 48 hrs by sulforhodamine B assay; settings: M14, 48 h, read-out: Activity
NCI-H522 = experiment: Growth inhibition of human NCI-H522 cells assessed as cell growth at 10^-5 M after 48 hrs by sulforhodamine B assay; settings: NCI-H522, 48 h, read-out: Activity
NCI-H226 = experiment: Growth inhibition of human NCI-H226 cells assessed as cell growth at 10^-6 M after 48 hrs by sulforhodamine B assay; settings: NCI-H226, 48 h, read-out: Activity
A498 = experiment: Growth inhibition of human A498 cells assessed as cell growth at 10^-8 M after 48 hrs by sulforhodamine B assay; settings: A498, 48 h, read-out: Activity; summary of the method: as §1
OVCAR-3 = experiment: Growth inhibition of human OVCAR3 cells assessed as cell growth at 10^-6 M after 48 hrs by sulforhodamine B assay; settings: OVCAR-3, 48 h, read-out: Activity
[8] = Growth inhibition of human Hs 578T cells assessed as cell growth at 10^-4 M after 48 hrs by sulforhodamine B assay; settings: read-out: Activity; summary of the method: as §2
LOX IMVI [9] = experiment: Growth inhibition of human LOXIMVI cells assessed as cell growth at 10^-6 M after 48 hrs by sulforhodamine B assay; settings: read-out: Activity

Q: What does the source list for O=S(=O)(Nc1ccccn1)c1ccc2nc(-c3ccccc3)c(-c3ccccc3)nc2c1?
A: growth at 0.01 µM (BT-549): 99%; GI50 (T47D): 1.12 µM; TGI (T47D): 5.14 µM; CC50 (T47D): > 100 µM; growth at 100 µM (HCT-15 [1]): 63%; growth at 0.01 µM (OVCAR-4 [2]): 100%; growth at 10 µM (HCT-15 [3]): 3%; growth at 10 µM (MCF7): -22%; GI50 [4]: 2.69 µM; TGI [4]: > 100 µM; CC50 [4]: > 100 µM; growth at 10 µM (LOX IMVI [5]): -93%; GI50 (SR): 1.4 µM; CC50 (SR): > 100 µM; growth at 1 µM (OVCAR-4 [6]): 82%; growth at 0.01 µM [7]: 101%; growth at 0.01 µM (Malme-3M): 97%; growth at 0.1 µM (NCI-H23): 94%; growth at 10 µM (MDA-MB-231): -60%; growth at 100 µM (HT-29): 24%; growth at 100 µM (HL-60(TB)): 29%; growth at 0.01 µM (HOP-62): 96%; growth at 100 µM (OVCAR-5): 99%; growth at 0.1 µM (M14): 89%; growth at 10 µM (NCI-H522): -42%; growth at 1 µM (NCI-H226): 96%; growth at 0.01 µM (A498): 88%; growth at 1 µM (OVCAR-3): 92%; growth at 100 µM [8]: 46%; growth at 1 µM (LOX IMVI [9]): 88%

Q: With O=S(=O)(Nc1ccc(Cl)cc1)c1ccc2nc(-c3ccccc3)c(-c3ccccc3)nc2c1 as the compound, how does the growth at 0.01 µM (BT-549) read?
A: 98%

Q: And the GI50 (T47D)?
A: 1.62 µM

Q: And the CC50 (T47D)?
A: > 100 µM

Q: And the growth at 100 µM (HCT-15 [1])?
A: 68%

Q: What about the growth at 0.01 µM (OVCAR-4 [2]) of the same compound?
A: 85%

Q: And the growth at 10 µM (HCT-15 [3])?
A: 3%

Q: What about the growth at 10 µM (MCF7) of the same compound?
A: -16%

Q: What about the CC50 [4] of the same compound?
A: > 100 µM

Q: And the growth at 10 µM (LOX IMVI [5])?
A: 3%

Q: And the CC50 (SR)?
A: > 100 µM

Q: What about the growth at 1 µM (OVCAR-4 [6]) of the same compound?
A: 76%

Q: And the growth at 0.01 µM [7]?
A: 99%

Q: And the growth at 0.01 µM (Malme-3M)?
A: 106%

Q: And the growth at 0.1 µM (NCI-H23)?
A: 92%

Q: And the growth at 10 µM (MDA-MB-231)?
A: -78%

Q: What about the growth at 100 µM (HT-29) of the same compound?
A: 53%

Q: And the growth at 100 µM (HL-60(TB))?
A: 45%

Q: And the growth at 0.01 µM (HOP-62)?
A: 96%

Q: What about the growth at 100 µM (OVCAR-5) of the same compound?
A: 90%

Q: What about the growth at 0.1 µM (M14) of the same compound?
A: 85%

Q: And the growth at 10 µM (NCI-H522)?
A: -34%

Q: What about the growth at 1 µM (NCI-H226) of the same compound?
A: 101%

Q: What about the growth at 0.01 µM (A498) of the same compound?
A: 75%

Q: What about the growth at 1 µM (OVCAR-3) of the same compound?
A: 94%

Q: And the growth at 100 µM [8]?
A: 59%

Q: What about the growth at 1 µM (LOX IMVI [9]) of the same compound?
A: 89%
